Test results from ChEMBL document CHEMBL1124872, “Guanosine analogues. Synthesis of nucleosides of certain 3-substituted 6-aminopyrazolo[3,4-d]pyrimidin-4(5H)-ones as potential immunotherapeutic agents” (1990).

How the values were obtained:
Type in all cases: functional
[1] = tested on: Semliki Forest virus; assay: Effect of compound on forest virus infection in mice, Mean survival time through 21 days at 200 mg/kg dose
Outline: (§1)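 Female Swiss Webster mice, about 20 g, received test compound intraperitoneally in aqueous 2% sodium bicarbonate. The daily dose was split into two halves given 24 h and 18 h before lethal Semliki Forest virus inoculation. Placebo mice got 2% sodium bicarbonate alone (0.1 mL/injection). The read-outs were survivors per group and mean survival time with standard deviation.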

[2] = tested on: Semliki Forest virus; assay: Effect of compound on forest virus infection in mice, Mean survival time through 21 days at 100 mg/kg dose; outline: as §1
[3] = tested on: Semliki Forest virus; assay: Effect of compound on forest virus infection in mice at the dose of 200 mg/kg; tested over 12 mice; outline: as §1
[4] = tested on: Semliki Forest virus; assay: Effect of compound on forest virus infection in mice at the dose of 100 mg/kg; tested over 12 mice; outline: as §1
[5] = tested on: Mus musculus; assay: In vivo effect of Guanosines on murine NK cell activity at E:T ratio of 100:1
Outline: (§2)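 Mice dosed ip with 150 mg/kg in 2% aqueous sodium bicarbonate, split as 75 mg/kg b.i.d. for 1 day; controls got 2% sodium bicarbonate alone; groups of two. Spleens taken after 24 h; splenocytes tested ex vivo against 51Cr-labelled YAC-1 T-cell lymphoma targets in a 4 h 51Cr release assay, in triplicate, at two effector:target ratios.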

[6] = tested on: Semliki Forest virus; assay: Effect of compound on forest virus infection in mice at the dose of 200 mg/kg; Tested over 12 mice; outline: as §1
[7] = tested on: Mus musculus; assay: In vivo effect of Guanosines on murine NK cell activity at E:T ratio of 50:1; outline: as §2
[8] = tested on: Semliki Forest virus; assay: Effect of compound on forest virus infection in mice at the dose of 100 mg/kg; Tested over 12 mice; outline: as §1
[9] = tested on: Mus musculus; assay: In vivo effect of Guanosines on murin NK cell activity at E:T ratio of 100:1; outline: as §2
[10] = tested on: Semliki Forest virus; assay: Effect of compound on forest virus infection in mice at the dose of 200 mg/kg; tested over 11 mice; outline: as §1

| Compound | Mean survival time [1] [days] | Mean survival time [2] [days] | Survivors / total [3] | Survivors / total [4] | Cytotoxicity [5] [%] | Survivors / total [6] | Cytotoxicity [7] [%] | Survivors / total [8] | Cytotoxicity [9] [%] | Survivors / total [10] |
| --- | --- | --- | --- | --- | --- | --- | --- | --- | --- | --- |
| Nc1nc2c(c(C(=O)O)nn2C2O[C@H](CO)[C@@H](O)[C@H]2O)c(=O)[nH]1 (stereo partly drawn) | 6.3 | 6 | 3 | 1 | – | – | – | – | – | – |
| Nc1nc2c(cnn2C2O[C@H](CO)[C@@H](O)[C@H]2O)c(=O)[nH]1 (stereo partly drawn) | > 21 | 9 | – | – | 41.1 | 12 | 26.9 | 9 | – | – |
| Nc1nc2c(c(Br)nn2C2O[C@H](CO)[C@@H](O)[C@H]2O)c(=O)[nH]1 (stereo partly drawn) | 9 | 9 | – | – | – | 11 | 24.4 | 11 | 33.2 | – |
| Cc1nn(C2O[C@H](CO)[C@@H](O)[C@H]2O)c2nc(N)[nH]c(=O)c12 (stereo partly drawn) | 6.4 | 8 | – | 8 | 29.7 | – | 17 | – | – | 6 |
| Nc1nc2c(c(N)nn2C2O[C@H](CO)[C@@H](O)[C@H]2O)c(=O)[nH]1 (stereo partly drawn) | 6.8 | 6.2 | – | – | 25 | 3 | 16.8 | 1 | – | – |
| COc1nn(C2O[C@H](CO)[C@@H](O)[C@H]2O)c2nc(N)[nH]c(=O)c12 (stereo partly drawn) | 8.6 | 7.8 | 2 | – | – | – | – | 2 | – | – |
| Nc1nc2c(c(=O)[nH]1)c(=O)[nH]n2C1O[C@H](CO)[C@@H](O)[C@H]1O (stereo partly drawn) | 6.9 | 7 | 0% | – | – | – | – | – | – | – |
| N=c1[nH]c(=O)c2c(-c3ccccc3)nn(C3O[C@H](CO)[C@@H](O)[C@H]3O)c2[nH]1 (stereo partly drawn) | 7.2 | 6 | 0 | 1 | – | – | – | – | – | – |
| Nc1nc(=O)c2sc(=O)n([C@@H]3O[C@H](CO)[C@@H](O)[C@H]3O)c2[nH]1 [ISATORIBINE] | >21 | 11.5 | – | – | – | 12 | – | 10 | – | – |
